This note sets out measurements from ChEMBL document CHEMBL1799944, “New 2-heterocyclyl-imidazo[2,1-i]purin-5-one derivatives as potent and selective human A3 adenosine receptor antagonists” (J Med Chem, 2011).

Series [1] can be described thus: Solubility of compound in water. It counts as physicochemical.
For another series, the species on record is Homo sapiens. Briefly: Ratio of Ki for human adenosine A2A receptor to Ki for human adenosine A3 receptor.
For series [2], the target named is T1, Adenosine receptor A2b (Homo sapiens) (UniProt P29275).
T1 sequence (whole entry): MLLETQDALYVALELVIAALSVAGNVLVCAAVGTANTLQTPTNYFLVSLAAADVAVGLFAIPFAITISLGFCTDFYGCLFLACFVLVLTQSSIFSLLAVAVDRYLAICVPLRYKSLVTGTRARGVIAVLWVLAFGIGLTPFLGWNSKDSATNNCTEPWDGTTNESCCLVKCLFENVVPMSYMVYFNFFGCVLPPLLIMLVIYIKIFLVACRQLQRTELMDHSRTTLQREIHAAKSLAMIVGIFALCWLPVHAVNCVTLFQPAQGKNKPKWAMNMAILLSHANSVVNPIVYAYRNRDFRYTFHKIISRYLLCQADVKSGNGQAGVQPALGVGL
Briefly: Antagonist activity human adenosine A2B receptor expressed in CHO cells assessed as inhibition of NECA-mediated [3H]cAMP accumulation at =<5000 nM after 150 mins by scintillation counter. It counts as functional, cell-based. A digest of the protocol:
(§1)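 Intact CHO cells expressing hA2B (1 x 10^6 cells/assay), preincubated 10 min at 37 °C in saline buffer pH 7.4 with 2 IU/mL adenosine deaminase and Ro 20-1724. Antagonism of 100 nM NECA-stimulated cAMP rise. Stopped with cold 6% TCA, ether-extracted. cAMP measured by competition binding with [3H]cAMP and beef adrenal binding protein (4 °C, 150 min), charcoal separation, scintillation counting. IC50 by sigmoid nonlinear regression, mean ± SEM.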

In a further series the target is T2, Adenosine receptor A2b (Homo sapiens, UniProt P29275).
T2 sequence (P29275 whole entry): T1 sequence (whole entry)
Briefly: Antagonist activity human adenosine A2B receptor expressed in CHO cells assessed as inhibition of NECA-mediated [3H]cAMP accumulation after 150 mins by scintillation counter. It counts as functional, cell-based. A digest of the protocol:
as §1

For series [3], the target named is T3, Adenosine receptor A3 (Homo sapiens, UniProt P0DMS8).
T3 sequence (P0DMS8 whole entry): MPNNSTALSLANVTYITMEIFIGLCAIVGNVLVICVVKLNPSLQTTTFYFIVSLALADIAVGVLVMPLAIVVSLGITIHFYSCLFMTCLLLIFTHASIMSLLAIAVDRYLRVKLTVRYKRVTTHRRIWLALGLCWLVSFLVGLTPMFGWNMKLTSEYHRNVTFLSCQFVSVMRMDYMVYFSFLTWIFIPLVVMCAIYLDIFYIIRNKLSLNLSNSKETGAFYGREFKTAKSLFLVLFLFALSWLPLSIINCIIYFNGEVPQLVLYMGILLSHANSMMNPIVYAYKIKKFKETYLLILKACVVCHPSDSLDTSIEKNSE
Briefly: Displacement of [3H]MRE 3008F20 from human adenosine A3 receptor expressed in CHO cells after 120 mins by scintillation spectrometry. It counts as cell-based. A digest of the protocol: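 Membranes from hA3 CHO cells (50 μg protein/assay) in 50 mM Tris HCl, 10 mM MgCl2, 1 mM EDTA pH 7.4, adenosine deaminase-treated. Incubated with 1 nM [3H]MRE 3008F20 and 6-8 ligand concentrations, 120 min at 4 °C. Nonspecific defined with 1 μM MRE 3008F20 (~25% of total). GF/B filtration, three ice-cold washes, scintillation counting. Ki via Cheng-Prusoff; geometric mean, 95% confidence limits, n = 3-6.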

Series [4] deals with T4, Adenosine receptor A2a (Homo sapiens, UniProt P29274). Briefly: Displacement of [3H]ZM 241385 from human adenosine A2A receptor expressed in CHO cells at <=5000 nM after 60 mins by scintillation spectrometry. It counts as cell-based.
Series [5] concerns the target T4, Adenosine receptor A2a. Briefly: Displacement of [3H]ZM 241385 from human adenosine A2A receptor expressed in CHO cells after 60 mins by scintillation spectrometry. The series is classed as cell-based.
Series [6] addresses T5, Adenosine receptor A1 (Homo sapiens) (UniProt P30542).
T5 sequence (whole entry): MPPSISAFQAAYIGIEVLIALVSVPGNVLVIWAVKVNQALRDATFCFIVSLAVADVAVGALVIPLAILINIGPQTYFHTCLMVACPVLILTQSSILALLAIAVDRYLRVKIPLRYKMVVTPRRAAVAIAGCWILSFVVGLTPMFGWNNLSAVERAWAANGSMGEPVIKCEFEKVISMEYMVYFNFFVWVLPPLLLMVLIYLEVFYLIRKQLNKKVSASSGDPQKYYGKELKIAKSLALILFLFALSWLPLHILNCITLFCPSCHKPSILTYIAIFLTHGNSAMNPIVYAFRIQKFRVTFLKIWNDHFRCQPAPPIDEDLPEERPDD
Briefly: Displacement of [3H]DPCPX from human adenosine A1 receptor expressed in CHO cells at =<5000 nM after 120 mins by scintillation spectrometry. It counts as cell-based. A digest of the protocol:
(§2)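 hA1 CHO membranes (50 μg protein/assay) in 50 mM Tris HCl pH 7.4, pretreated with adenosine deaminase 2 UI/mL for 30 min at 37 °C. Incubated with 1 nM [3H]DPCPX plus 6-8 ligand concentrations for 120 min at 25 °C. Nonspecific binding defined with 1 μM DPCPX. Ki from IC50 by Cheng-Prusoff; geometric means with 95% confidence limits.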

The next series concerns the target T6, Adenosine receptor A1 (Homo sapiens, UniProt P30542).
T6 sequence (P30542 whole entry): T5 sequence (whole entry)
Briefly: Displacement of [3H]DPCPX from human adenosine A1 receptor expressed in CHO cells after 120 mins by scintillation spectrometry. It counts as cell-based. A digest of the protocol: as §2

Series [7] addresses Adenosine receptors; A1 & A3 (Homo sapiens) (UniProt P30542+P0DMS8). Briefly: Ratio of Ki for human adenosine A1 receptor to Ki for human adenosine A3 receptor.
The target in series [8] is T3, Adenosine receptor A3. Briefly: Antagonist activity human adenosine A3 receptor expressed in CHO cells assessed as blockade of Cl-IB-MECA-mediated inhibition of forskolin-stimulated [3H]cAMP accumulation after 150 mins by scintillation counter. The series is classed as functional, cell-based. In short, it runs like this: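 hA3-expressing CHO cells (1 x 10^6 cells/assay), preincubated 10 min at 37 °C in saline buffer pH 7.4 with adenosine deaminase 2 IU/mL and Ro 20-1724. Antagonism of 100 nM Cl-IB-MECA inhibition of cAMP in presence of 1 μM forskolin. Stopped with cold TCA. cAMP by [3H]cAMP competition protein binding (4 °C, 150 min), scintillation counting. IC50 from sigmoid nonlinear regression, mean ± SEM.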

Series [9] concerns the target T3, Adenosine receptor A3. Briefly: Inverse agonist activity at human recombinant A3 adenosine receptor expressed CHO cells by [35S]GTPgammaS binding assay. It counts as functional, cell-based.

T4 sequence (P29274 whole entry): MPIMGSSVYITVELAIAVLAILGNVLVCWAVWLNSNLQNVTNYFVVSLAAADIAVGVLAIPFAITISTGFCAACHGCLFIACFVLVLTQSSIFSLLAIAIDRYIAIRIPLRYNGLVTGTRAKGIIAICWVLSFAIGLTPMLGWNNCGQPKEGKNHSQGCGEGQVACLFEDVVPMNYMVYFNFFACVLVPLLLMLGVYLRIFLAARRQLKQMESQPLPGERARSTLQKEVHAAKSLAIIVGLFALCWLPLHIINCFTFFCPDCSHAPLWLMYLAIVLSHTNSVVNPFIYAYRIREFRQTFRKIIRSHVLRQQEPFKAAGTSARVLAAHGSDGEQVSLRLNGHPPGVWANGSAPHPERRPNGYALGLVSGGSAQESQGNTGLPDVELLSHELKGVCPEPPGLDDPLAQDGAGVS

Consider `CCCN1C(=O)N2C[C@@H](CC)N=C2c2[nH]c(C34CCC(O)(CC3)CC4)nc21`, for which the solubility in series [1] is greater than 100 mg/mL.
`C=CCN1C(=O)N2CC(CC)N=C2c2[nH]c(-c3cc(C)n(C)n3)nc21` (racemic): in the series filed under Homo sapiens, the Ratio Ki amounted to 330. Moreover, the inhibition in [2] was 16%; on Adenosine receptor A2a [4], 1%; in series [6] it was 20%. Besides, at Adenosine receptor A2b, the IC50 was greater than 5000 nM. Besides, the Ki was 12.5 nM on Adenosine receptor A3 [3], greater than 5000 nM at Adenosine receptor A2a [5] and greater than 5000 nM on Adenosine receptor A1.
On to `COc1cc(-c2nc3c([nH]2)C2=NC(C)CN2C(=O)N3Cc2ccccc2)on1` (racemic), for which the Ratio Ki in [7] is 1800; in the series filed under Homo sapiens it was greater than 1800. In addition, the values for the concentration for half-maximal inhibition (IC50) at Adenosine receptor A3 [8] and at Adenosine receptor A2b were 20.4 nM and greater than 5000 nM, respectively. In addition, the inhibition in [2] was 11%; at Adenosine receptor A2a [4], 5%; in series [6], 35%. For the same compound, the values for the inhibitory constant (Ki) at Adenosine receptor A3 [3], on Adenosine receptor A2a [5] and at Adenosine receptor A1 were 2.68 nM, greater than 5000 nM and greater than 5000 nM, respectively.
`CCC1CN2C(=O)N(Cc3ccccc3)c3nc(-c4cc(C)n(C)n4)[nH]c3C2=N1` (racemic): the Ratio Ki in the series listed under Homo sapiens turned out to be 330. Further, the values for the inhibition (in series [2]; on Adenosine receptor A2a [4]; in [6]) were 27%, 13% and 28%, respectively. Moreover, at Adenosine receptor A2b, the IC50 is greater than 5000 nM. Further, the figures for the Ki at Adenosine receptor A3 [3], at Adenosine receptor A2a [5] and on Adenosine receptor A1 were 15 nM, greater than 5000 nM and greater than 5000 nM, respectively.
In the case of `C=CCN1C(=O)N2CC(C)N=C2c2[nH]c(-c3cc(OC)no3)nc21` (racemic), the Ratio Ki in series [7] was greater than 1400. Moreover, the IC50 on Adenosine receptor A3 [8] is 24.2 nM; at Adenosine receptor A2b, greater than 5000 nM. Also, the inhibition was 13% in [2], 11% at Adenosine receptor A2a [4] and 26% in series [6]. Also, the inhibition constant Ki was 3.58 nM on Adenosine receptor A3 [3], greater than 5000 nM on Adenosine receptor A2a [5] and greater than 5000 nM on Adenosine receptor A1.
Regarding `COc1cc(-c2nc3c([nH]2)C2=NC(C)CN2C(=O)N3Cc2ccccc2)n(C)n1` (stereo not drawn), in series [7], the Ratio Ki was found to be 610. Besides, the IC50 at Adenosine receptor A3 [8] is 27.6 nM; on Adenosine receptor A2b, greater than 5000 nM. For the same compound, the inhibition in [2] came to 11%; at Adenosine receptor A2a [4], 1%. For the same compound, the Ki at Adenosine receptor A3 [3] was 3.11 nM; at Adenosine receptor A2a [5], greater than 5000 nM; at Adenosine receptor A1, 1900 nM.
Take `C=CCN1C(=O)N2CC(C)N=C2c2[nH]c(-c3cc(OC)nn3C)nc21` (racemic): the Ratio Ki (in [7]; in the series listed under Homo sapiens) was 2100 each time. Besides, the IC50 is 14.5 nM at Adenosine receptor A3 [8] and greater than 5000 nM at Adenosine receptor A2b. Moreover, the inhibition worked out at 13% in series [2], 1% on Adenosine receptor A2a [4] and 30% in series [6]. In addition, the Ki at Adenosine receptor A3 [3] was 2.36 nM; at Adenosine receptor A2a [5] it was greater than 5000 nM; on Adenosine receptor A1, greater than 5000 nM.
As for `CC[C@@H]1CN2C(=O)N(C)c3nc(-c4cc(Cl)cc(Cl)c4Cl)[nH]c3C2=N1`, the IC50 at Adenosine receptor A3 [9] turned out to be 4 nM.
With `Cc1cc(-c2nc3c([nH]2)C2=NC(C)CN2C(=O)N3Cc2ccccc2)nn1C` (stereo not drawn), the Ratio Ki was greater than 400 in series [7] and 330 in the series filed under Homo sapiens. Also, the results for the inhibition (in series [2]; on Adenosine receptor A2a [4]; in series [6]) were 24%, 9% and 22%, respectively. Also, at Adenosine receptor A2b, the IC50 is greater than 5000 nM. Further, the values for the inhibition constant (Ki) on Adenosine receptor A3 [3], at Adenosine receptor A2a [5] and at Adenosine receptor A1 were 12.2 nM, greater than 5000 nM and greater than 5000 nM, respectively.
In the case of `CCC1CN2C(=O)N(Cc3ccccc3)c3nc(-c4cc(OC)nn4C)[nH]c3C2=N1` (racemic), the Ratio Ki in [7] amounted to 105. Further, the IC50 on Adenosine receptor A3 [8] is 20.4 nM; at Adenosine receptor A2b, greater than 5000 nM. Besides, the figures for the inhibition (in [2]; at Adenosine receptor A2a [4]) were 22% and 9%, respectively. For the same compound, the Ki on Adenosine receptor A3 [3] is 3.85 nM; at Adenosine receptor A2a [5], greater than 5000 nM; at Adenosine receptor A1 it was 405 nM.
With `C=CCN1C(=O)N2CC(C)N=C2c2[nH]c(-c3cc(OCc4ccccc4)nn3C)nc21` (racemic), the Ratio Ki in series [7] worked out at 202. Further, the inhibition in [2] stood at 17%; at Adenosine receptor A2a [4], 25%; in series [6] it was 47%. The half-maximal inhibitory concentration (IC50) at Adenosine receptor A2b is greater than 5000 nM. Moreover, the Ki at Adenosine receptor A3 [3] was 24.7 nM; on Adenosine receptor A2a [5], greater than 5000 nM; on Adenosine receptor A1, greater than 5000 nM.
Consider `C=CCN1C(=O)N2CC(C)N=C2c2[nH]c(-c3cc(C)n(C)n3)nc21` (racemic), for which the Ratio Ki in series [7] was greater than 359. The inhibition in series [2] turned out to be 9%; at Adenosine receptor A2a [4], 1%; in series [6] it was 13%. The half-maximal inhibitory concentration (IC50) at Adenosine receptor A2b is greater than 5000 nM. The Ki on Adenosine receptor A3 [3] is 13.9 nM; at Adenosine receptor A2a [5] it was greater than 5000 nM; at Adenosine receptor A1 it was greater than 5000 nM.
